Reference: the RNAGym collection of RNA variant scans (doi:10.1126/science.aae0568)
Fewer inactive variants are shown than the library holds.

B1: tRNA (parent)
chain: GUUCCGUUGGCGUAAUGGUAACGCGUCUCCCUCCUAAGGAGAAGACUGCGGGUUCGAGUCCCGUACGGAACG

Variants of: B1
Assay: yeast fitness relative to wild type (ratio to wild type); higher = fitter; tRNA-Arg(CCU), competitive growth, 37 C, YPD
Outline: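 The tRNA-Arg(CCU) gene variants were made by chemical synthesis with a 3% per-site mutation rate at 69 sites and inserted at the native genomic locus of Saccharomyces cerevisiae. After pooling, the strains were competed in YPD at 37°C for 24 hours in six parallel replicates. Gene amplicons from the start population and each end population were read by 100-nucleotide paired-end sequencing, and Darwinian fitness relative to wild type was taken from genotype frequency changes. Genotypes needed ≥ 100 starting reads, and estimates < 0.5 were set to 0.5.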

First: GUUCCGUUGGCAUAAUGGUAACGCGUCUCCCUCCUAAGGCGAAGACUGCGGGUUCGAGUCCCGUACGGCACG [G12A A40C A69C]
Second: GUUCCGUUGGCAUAAUGGUAACGCGUCUCCCUCCUAAGGCGAAGACUGCGGGUUAGAGUCCCGUACGGAACG [G12A A40C C55A]
The yeast fitness of the first is higher: 0.757 for the first, at most 0.5 for the second.

GUUCCGUUGGCAUAAUGGUAACGCGUCUCCCUCCUAAGGCGAAGACUGCGGGUUCGAGUCACGUACGGAACG [G12A A40C C61A] and GUUCCGUUGGCAUAAUGGUAACGCGUCUCCCUCCUAAGGCGAAGACUGCGGGUUCGAGGCCCGUGCGGAACG [G12A A40C U59G A65G] cannot be ordered by yeast fitness: at most 0.5 for the first, at most 0.5 for the second.

First: GUUCCGUUGGCAUAAUGGUAACGCGUCUCCCUCCUAAGGCGAAGACUGCGGGUUCGAGUCCCGGACGGAACG [G12A A40C U64G]
Second: GUUCCGUUGGCAUAAUGGUAACGCGUCUCCCUCCUAAGGGGAAGACUGCGGGUUCGAGUCCCGUACGGAACG [G12A A40G]
The yeast fitness of the first is lower: at most 0.5 for the first, 0.871 for the second.

Compared with GUUCCGUUGGCAUAAUGGUAACGCGUCUCCCUCCUAAGGGGAAGAAUGCGGGUUCGAGUCUCGUACGGAACG [G12A A40G C46A C61U], GUUCCGUUGGCAUAAUGGUAACGCGUCUCCCUCCUAAGGUGAAGACUGCGGGUUCGAGUCCCGUACGGAACG [G12A A40U] is higher in yeast fitness: at most 0.5 for the first, 1 for the second.

GUUCCGUUGGCAUAAUGGUAACGCGUCUCCCUCCUAAGGAGCAGACUGAGGGUUCGAGUCUCGUACGGAACG [G12A A42C C49A C61U] and GUUCCGUUGGCAUAAUGGUAACGCGUCUCCCUCCUAAGGAGCAGACUGCGGGUUUGAGUCCCGUACGGAACG [G12A A42C C55U] cannot be ordered by yeast fitness: at most 0.5 for the first, at most 0.5 for the second.

Compared with GUUCCGUUGGCAUAAUGGUAACGCGUCUCCCUCCUAAGGAGCAGACUGCGGAUUCGAGUCCCGUACGGAACG [G12A A42C G52A], GUUCCGUUGGCAUAAUGGUAACGCGUCUCCCUCCUAAGGAGGAGACUGCGGGUUCGAGUCCCGUACGGAACG [G12A A42G] is higher in yeast fitness: 0.585 for the first, 0.837 for the second.

Compared with GUUCCGUUGGCAUAAUGGUAACGCGUCUCCCUCCUAAGGAGGAGGCUGCGGGUACGAGUCCAGUACGGAACG [G12A A42G A45G U54A C62A], GUUCCGUUGGCAUAAUGGUAACGCGUCUCCCUCCUAAGGAGGAGACUGCGGGUUCGAGUCCCGUCCGGAACG [G12A A42G A65C] is higher in yeast fitness: at most 0.5 for the first, 0.6 for the second.

First: GUUCCGUUGGCAUAAUGGUAACGCGUCUCCCUCCUAAGGAGGAGACUGCGGGUUCGAGUCCCGUUCGGAACG [G12A A42G A65U]
Second: GUUCCGUUGGCAUAAUGGUAACGCGUCUCCCUCCUAAGGAGGAGACUGCGGGUUCGAGUCCCGUACGGUACG [G12A A42G A69U]
The yeast fitness of the first is lower: at most 0.5 for the first, 0.688 for the second.

GUUCCGUUGGCAUAAUGGUAACGCGUCUCCCUCCUAAGGAGGAGACUGCGGGUACGAGUCCCGUCCGGAACG [G12A A42G U54A A65C] and GUUCCGUUGGCAUAAUGGUAACGCGUCUCCCUCCUAAGGAGUAGACUGCGGGUUCGAGUGCCGUACGGGACG [G12A A42U C60G A69G] cannot be ordered by yeast fitness: at most 0.5 for the first, at most 0.5 for the second.

Compared with GUUCCGUUGGCAUAAUGGUAACGCGUCUCCCUCCUAAGGAGACGACUGCGGGUUCGAGUCCCGUACGGAACG [G12A A43C], GUUCCGUUGGCAUAAUGGUAACGCGUCUCCCUCCUAAGGAGACGAUUGCGGGUUCGAGUCCCGUACGGAACG [G12A A43C C46U] is lower in yeast fitness: 0.855 for the first, 0.764 for the second.

First: GUUCCGUUGGCAUAAUGGUAACGCGUCUCCCUCCUAAGGAGAGGACUGCGGGUUCGAGUCCCGUACGGAACG [G12A A43G]
Second: GUUCCGUUGGCAUAAUGGUAACGCGUCUCCCUCCUAAGGAGAUGACUGCGGGUUCGAGUCCCGUACGGAACG [G12A A43U]
The yeast fitness of the first is higher: 0.988 for the first, 0.889 for the second.

GUUCCGUUGGCAUAAUGGUAACGCGUCUCCCUCCUAAGGAGAUGCCUGCGGGUUCGGGUUCCGUACGCAACG [G12A A43U A45C A57G C60U G68C] and GUUCCGUUGGCAUAAUGGUAACGCGUCUCCCUCCUAAGGAGAUGCCUGCGGGUUCGAGUCCCGUACCUAACG [G12A A43U A45C G67C G68U] cannot be ordered by yeast fitness: at most 0.5 for the first, at most 0.5 for the second.

First: GUUCCGUUGGCAUAAUGGUAACGCGUCUCCCUCCUAAGGAGAUGACUGCGGGUUCGAGUCCUGUACGGAACG [G12A A43U C62U]
Second: GUUCCGUUGGCAUAAUGGUAACGCGUCUCCCUCCUAAGGAGAUGACUACGGGUUCGAGUCGCGUACGGACCG [G12A A43U G48A C61G A70C]
The yeast fitness of the first is higher: 0.807 for the first, at most 0.5 for the second.

Going from GUUCCGUUGGCAUAAUGGUAACGCGUCUCCCUCCUAAGGAGAAGCCUGCGGGUUCGAGUCCCGUACGGAACG [G12A A45C] to GUUCCGUUGGCAUAAUGGUAACGCGUCUCCCUCCUAAGGAGAAGGCCGCGGGUUCGAGACCCGUACGGAACG [G12A A45G U47C U59A], the yeast fitness falls from 0.834 to at most 0.5.

Compared with GUUCCGUUGGCAUAAUGGUAACGCGUCUCCCUCCUAAGGAGAAGACUGCGGGUUCGCGUCCCGUCCGGACCG [G12A A57C A65C A70C], GUUCCGUUGGCAUAAUGGUAACGCGUCUCCCUCCUAAGGAGAAGACUGCGGGUUCGAGUCCCGUCCGGAACG [G12A A65C] is higher in yeast fitness: at most 0.5 for the first, 0.851 for the second.

Compared with GUUCCGUUGGCAUAAUGGUAACGCGUCUCCCUCCUAAGGAGAAGACUGCGGGUUCGAGUCCCGUCUUGAACG [G12A A65C C66U G67U], GUUCCGUUGGCAUAAUGGUAACGCGUCUCCCUCCUAAGGAGAAGACUGCGGGUUCGAGUCCCGUGCGGCACG [G12A A65G A69C] is lower in yeast fitness: 0.612 for the first, 0.556 for the second.

Compared with GUUCCGUUGGCAUAAUGGUAACGCGUCUCCCUCCUAAGGAGAAGACUGCGGGUUCGAGUCCCGUACGGCACG [G12A A69C], GUUCCGUUGGCAUAAUGGUAACGCGUCUCCCUCCUAAGGAGAAGACUGCGGGUUCGAGUCCCGUACGGGACG [G12A A69G] is higher in yeast fitness: 0.866 for the first, 0.907 for the second.

Going from GUUCCGUUGGCAUAAUGGUAACGCGUCUCCCUCCUAAGGAGAAGACUGCGGGUUCGAGUCCCGUACGGUACG [G12A A69U] to GUUCCGUUGGCAUAAUGGUAACGCGUCUCCCUCCUAAGGAGAAGACUGCGGGUUCGAGUCCCGUACGGACCG [G12A A70C], the yeast fitness falls from 1.03 to 0.936.

Going from GUUCCGUUGGCAUAAUGGUAAAGCGUCUCCCUCCUAAGGAGAAGACUGCGGGUUCGAGUCCCGUACGGAACG [G12A C22A] to GUUCCGUUGGCAUAAUGGUAAAGCGUCUCCCUCCUAAGGAGAAGACUGCGGGUUCGCGUCCCGAACGGAACG [G12A C22A A57C U64A], the yeast fitness falls from 1.03 to at most 0.5.
